Test results from ChEMBL document CHEMBL3271997, “Reactions of 2-acyloxyisobutyryl halides with nucleosides. 6. Synthesis and biological evaluation of some 3'-acyl derivatives of 2,2'-anhydro-1-(beta-D-arabinofuranosyl)cytosine hydrochloride” (J Med Chem, 1976).
The source made the active and inactive calls. The rule behind the calls is not given here.

What follows are compounds tested on HeLa (assay: Cytotoxicity against human HeLa cells after 48 hrs by Coulter counting analysis). Settings: read-out: ED50 (the source's name).
Format: functional
How it was run: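 HeLa cells (10⁵) were grown for 2 days at 37° in MEM with 10% bovine serum. The medium was then replaced with fresh medium containing serial compound dilutions. After 48 h, cells were dispersed with 0.02% trypsin and 0.04% versene and counted on a Coulter counter. The result is expressed as ED50 in μg/ml.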

SMILES	EC50 [µg/mL]
CCCCCCCCCCCCCCCCCCCC(=O)O[C@H]1[C@@H]2Oc3nc(=N)ccn3[C@@H]2O[C@@H]1CO.Cl	0.22
CCCCCCC/C=C/C(=O)O[C@H]1[C@@H]2Oc3nc(=N)ccn3[C@@H]2O[C@@H]1CO.Cl	0.06
CCC(=O)O[C@H]1[C@@H]2Oc3nc(=N)ccn3[C@@H]2O[C@@H]1CO.Cl	0.1
CC(=O)O[C@H]1[C@@H]2Oc3nc(=N)ccn3[C@@H]2O[C@@H]1CO.Cl	0.18
CCCCCCCCCC(=O)O[C@H]1[C@@H]2Oc3nc(=N)ccn3[C@@H]2O[C@@H]1CO.Cl	0.2
CCCCCCCC/C=C\CCCCCCCC(=O)O[C@H]1[C@@H]2Oc3nc(=N)ccn3[C@@H]2O[C@@H]1CO.Cl	0.08
Cl.N=c1ccn2c(n1)O[C@H]1[C@H](OC(=O)Cc3ccccc3)[C@@H](CO)O[C@H]12	0.07
CCCC(=O)O[C@H]1[C@@H]2Oc3nc(=N)ccn3[C@@H]2O[C@@H]1CO.Cl	0.12
CCCCCCCCCCCCCCCCCC(=O)O[C@H]1[C@@H]2Oc3nc(=N)ccn3[C@@H]2O[C@@H]1CO.Cl	0.22
CCCCCCCCCCC(=O)O[C@H]1[C@@H]2Oc3nc(=N)ccn3[C@@H]2O[C@@H]1CO.Cl	0.06
C=CCCCCCCCCC(=O)O[C@H]1[C@@H]2Oc3nc(=N)ccn3[C@@H]2O[C@@H]1CO.Cl	0.05
Cl.N=c1ccn2c(n1)O[C@H]1[C@H](OC(=O)c3ccccc3)[C@@H](CO)O[C@H]12	0.2

What follows are compounds tested on L1210 (assay: Antitumor activity against mouse L1210 cells allografted in BDF1 mouse assessed as increase in life span at 200 mg/kg, ip administered as single dose 24 hrs post-implantation measured up to 30 days relative to control). Settings: route intraperitoneal.
Format: functional
How it was run: (§1)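 BDF1 mice inoculated ip with 1-2 × 10⁵ L1210 cells; 24 h later a single ip dose given as solution or suspension in aqueous 0.9% NaCl, 0.4% polysorbate 80, 0.5% low-viscosity sodium carboxymethylcellulose, 0.9% benzyl alcohol. Mice held on normal diet for 30 days. Groups of eight to ten animals; percent increase in life span versus untreated infected controls, with 30-day survivors counted.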

SMILES	ILS at 200 mg/kg [%]
CCCCCCCCCCCCCCCCCCCC(=O)O[C@H]1[C@@H]2Oc3nc(=N)ccn3[C@@H]2O[C@@H]1CO.Cl	> 281
CCC(=O)O[C@H]1[C@@H]2Oc3nc(=N)ccn3[C@@H]2O[C@@H]1CO.Cl	29
CC(=O)O[C@H]1[C@@H]2Oc3nc(=N)ccn3[C@@H]2O[C@@H]1CO.Cl	37
CCCCCCCCCC(=O)O[C@H]1[C@@H]2Oc3nc(=N)ccn3[C@@H]2O[C@@H]1CO.Cl	35
CCCCCCCC/C=C\CCCCCCCC(=O)O[C@H]1[C@@H]2Oc3nc(=N)ccn3[C@@H]2O[C@@H]1CO.Cl	72
Cl.N=c1ccn2c(n1)O[C@H]1[C@H](OC(=O)Cc3ccccc3)[C@@H](CO)O[C@H]12	33
CCCC(=O)O[C@H]1[C@@H]2Oc3nc(=N)ccn3[C@@H]2O[C@@H]1CO.Cl	30
CCCCCCCCCCCCCCCCCC(=O)O[C@H]1[C@@H]2Oc3nc(=N)ccn3[C@@H]2O[C@@H]1CO.Cl	115
CCCCCCCCCCC(=O)O[C@H]1[C@@H]2Oc3nc(=N)ccn3[C@@H]2O[C@@H]1CO.Cl	87
C=CCCCCCCCCC(=O)O[C@H]1[C@@H]2Oc3nc(=N)ccn3[C@@H]2O[C@@H]1CO.Cl	38
Cl.N=c1ccn2c(n1)O[C@H]1[C@H](OC(=O)c3ccccc3)[C@@H](CO)O[C@H]12	17

These compounds were tested on Herpesviridae sp. (assay: Antiviral activity against Herpes simplex virus HF infected in African green monkey BGM cells after 6 days by plaque reduction assay). Settings: 144 h, read-out: ED50 (the source's name).
Format: functional
How it was run: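 Quantitative plaque reduction assay. Confluent BGM monolayers were infected with 100-200 pfu of HSV (HF strain) and overlaid with 1.25% agar in MEM with 2.0% bovine serum containing graded compound concentrations. A second overlay with neutral red (1:20000) was added on day 4, and plaques were counted on day 6. ED50, the μM concentration giving 50% plaque reduction, was taken from a probability plot of % inhibition against concentration.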

SMILES	EC50 [nM]
CCCCCCCCCCCCCCCCCCCC(=O)O[C@H]1[C@@H]2Oc3nc(=N)ccn3[C@@H]2O[C@@H]1CO.Cl	> 30000
CCCCCCC/C=C/C(=O)O[C@H]1[C@@H]2Oc3nc(=N)ccn3[C@@H]2O[C@@H]1CO.Cl	210
CCC(=O)O[C@H]1[C@@H]2Oc3nc(=N)ccn3[C@@H]2O[C@@H]1CO.Cl	2550
CC(=O)O[C@H]1[C@@H]2Oc3nc(=N)ccn3[C@@H]2O[C@@H]1CO.Cl	2250
CCCCCCCCCC(=O)O[C@H]1[C@@H]2Oc3nc(=N)ccn3[C@@H]2O[C@@H]1CO.Cl	1050
CCCCCCCC/C=C\CCCCCCCC(=O)O[C@H]1[C@@H]2Oc3nc(=N)ccn3[C@@H]2O[C@@H]1CO.Cl	1200
Cl.N=c1ccn2c(n1)O[C@H]1[C@H](OC(=O)Cc3ccccc3)[C@@H](CO)O[C@H]12	560
CCCC(=O)O[C@H]1[C@@H]2Oc3nc(=N)ccn3[C@@H]2O[C@@H]1CO.Cl	2050
CCCCCCCCCCCCCCCCCC(=O)O[C@H]1[C@@H]2Oc3nc(=N)ccn3[C@@H]2O[C@@H]1CO.Cl	5450
CCCCCCCCCCC(=O)O[C@H]1[C@@H]2Oc3nc(=N)ccn3[C@@H]2O[C@@H]1CO.Cl	460
C=CCCCCCCCCC(=O)O[C@H]1[C@@H]2Oc3nc(=N)ccn3[C@@H]2O[C@@H]1CO.Cl	1200
Cl.N=c1ccn2c(n1)O[C@H]1[C@H](OC(=O)c3ccccc3)[C@@H](CO)O[C@H]12	8200

The compounds below were run on L1210 (assay: Antitumor activity against mouse L1210 cells allografted in BDF1 mouse assessed as increase in life span at 1000 mg/kg, ip administered as single dose 24 hrs post-implantation measured up to 30 days relative to control). Settings: route intraperitoneal.
Format: functional
How it was run: as §1

SMILES	ILS at 1000 mg/kg [%]
CCCCCCCCCCCCCCCCCCCC(=O)O[C@H]1[C@@H]2Oc3nc(=N)ccn3[C@@H]2O[C@@H]1CO.Cl	> 266
CC(=O)O[C@H]1[C@@H]2Oc3nc(=N)ccn3[C@@H]2O[C@@H]1CO.Cl	87
CCCCCCCCCCCCCCCCCC(=O)O[C@H]1[C@@H]2Oc3nc(=N)ccn3[C@@H]2O[C@@H]1CO.Cl	> 257

The compounds below were run on L1210 (assay: Antitumor activity against mouse L1210 cells allografted in BDF1 mouse assessed as survival at 1000 mg/kg, ip administered as single dose 24 hrs post-implantation after 30 days). Settings: not given.
Format: functional, organism-based
Parameters: dose 1000 mg/kg
How it was run: (§2)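 BDF1 mice were inoculated ip with 1-2 × 10⁵ L1210 cells. After 24 h, one ip dose was given as a solution or suspension in aqueous 0.9% NaCl, 0.4% polysorbate 80, 0.5% low-viscosity Na carboxymethylcellulose and 0.9% benzyl alcohol. Mice were followed for 30 days, with 8-10 per group. The read-out is % increase in life span versus infected controls, plus the count of 30-day survivors.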

SMILES	Activity
CCCCCCCCCCCCCCCCCCCC(=O)O[C@H]1[C@@H]2Oc3nc(=N)ccn3[C@@H]2O[C@@H]1CO.Cl	Active
CC(=O)O[C@H]1[C@@H]2Oc3nc(=N)ccn3[C@@H]2O[C@@H]1CO.Cl	inactive
CCCCCCCCCCCCCCCCCC(=O)O[C@H]1[C@@H]2Oc3nc(=N)ccn3[C@@H]2O[C@@H]1CO.Cl	Active

Each compound was assayed on Vaccinia virus (assay: Antiviral activity against Vaccinia virus IHD infected in African green monkey BGM cells after 6 days by plaque reduction assay). Settings: Orthopoxvirus vaccinia, 144 h, read-out: ED50 (the source's name).
Format: functional

SMILES	EC50 [nM]
CCCCCCCCCCCCCCCCCCCC(=O)O[C@H]1[C@@H]2Oc3nc(=N)ccn3[C@@H]2O[C@@H]1CO.Cl	> 30000
CCCCCCC/C=C/C(=O)O[C@H]1[C@@H]2Oc3nc(=N)ccn3[C@@H]2O[C@@H]1CO.Cl	150
CCC(=O)O[C@H]1[C@@H]2Oc3nc(=N)ccn3[C@@H]2O[C@@H]1CO.Cl	600
CC(=O)O[C@H]1[C@@H]2Oc3nc(=N)ccn3[C@@H]2O[C@@H]1CO.Cl	730
CCCCCCCCCC(=O)O[C@H]1[C@@H]2Oc3nc(=N)ccn3[C@@H]2O[C@@H]1CO.Cl	150
CCCCCCCC/C=C\CCCCCCCC(=O)O[C@H]1[C@@H]2Oc3nc(=N)ccn3[C@@H]2O[C@@H]1CO.Cl	670
Cl.N=c1ccn2c(n1)O[C@H]1[C@H](OC(=O)Cc3ccccc3)[C@@H](CO)O[C@H]12	560
CCCC(=O)O[C@H]1[C@@H]2Oc3nc(=N)ccn3[C@@H]2O[C@@H]1CO.Cl	590
CCCCCCCCCCCCCCCCCC(=O)O[C@H]1[C@@H]2Oc3nc(=N)ccn3[C@@H]2O[C@@H]1CO.Cl	1600
CCCCCCCCCCC(=O)O[C@H]1[C@@H]2Oc3nc(=N)ccn3[C@@H]2O[C@@H]1CO.Cl	190
C=CCCCCCCCCC(=O)O[C@H]1[C@@H]2Oc3nc(=N)ccn3[C@@H]2O[C@@H]1CO.Cl	510
Cl.N=c1ccn2c(n1)O[C@H]1[C@H](OC(=O)c3ccccc3)[C@@H](CO)O[C@H]12	5900

The compounds below were run on Mus musculus (assay: Toxicity in BDF1 mouse allografted with mouse L1210 cells assessed as reduction in survival at 200 mg/kg, ip administered as single dose 24 hrs post-implantation measured up to 30 days relative to control). Settings: in vivo.
Format: organism-based
Parameters: dose 200 mg/kg, route intraperitoneal
How it was run: as §1

SMILES	Activity
CCCCCCC/C=C/C(=O)O[C@H]1[C@@H]2Oc3nc(=N)ccn3[C@@H]2O[C@@H]1CO.Cl	Toxic

What follows are compounds tested on Mus musculus (assay: Toxicity in BDF1 mouse allografted with mouse L1210 cells assessed as reduction in average life span at 200 mg/kg, ip administered as single dose 24 hrs post-implantation measured up to 30 days relative to control). Settings: in vivo.
Format: organism-based
Parameters: dose 200 mg/kg, route intraperitoneal
How it was run: as §2

SMILES	ILS [%]
CCCCCCC/C=C/C(=O)O[C@H]1[C@@H]2Oc3nc(=N)ccn3[C@@H]2O[C@@H]1CO.Cl	-83

These compounds were tested on L1210 (assay: Antitumor activity against mouse L1210 cells allografted in BDF1 mouse assessed as survival at 200 mg/kg, ip administered as single dose 24 hrs post-implantation after 30 days). Settings: not given.
Format: functional, organism-based
Parameters: dose 200 mg/kg
How it was run: as §2

SMILES	Activity
CCC(=O)O[C@H]1[C@@H]2Oc3nc(=N)ccn3[C@@H]2O[C@@H]1CO.Cl	inactive
CC(=O)O[C@H]1[C@@H]2Oc3nc(=N)ccn3[C@@H]2O[C@@H]1CO.Cl	inactive
CCCCCCCCCC(=O)O[C@H]1[C@@H]2Oc3nc(=N)ccn3[C@@H]2O[C@@H]1CO.Cl	inactive
CCCCCCCC/C=C\CCCCCCCC(=O)O[C@H]1[C@@H]2Oc3nc(=N)ccn3[C@@H]2O[C@@H]1CO.Cl	inactive
Cl.N=c1ccn2c(n1)O[C@H]1[C@H](OC(=O)Cc3ccccc3)[C@@H](CO)O[C@H]12	inactive
CCCC(=O)O[C@H]1[C@@H]2Oc3nc(=N)ccn3[C@@H]2O[C@@H]1CO.Cl	inactive
CCCCCCCCCCCCCCCCCC(=O)O[C@H]1[C@@H]2Oc3nc(=N)ccn3[C@@H]2O[C@@H]1CO.Cl	inactive
CCCCCCCCCCC(=O)O[C@H]1[C@@H]2Oc3nc(=N)ccn3[C@@H]2O[C@@H]1CO.Cl	inactive
C=CCCCCCCCCC(=O)O[C@H]1[C@@H]2Oc3nc(=N)ccn3[C@@H]2O[C@@H]1CO.Cl	inactive
Cl.N=c1ccn2c(n1)O[C@H]1[C@H](OC(=O)c3ccccc3)[C@@H](CO)O[C@H]12	inactive
